Laboratory results reported in ChEMBL document CHEMBL4715860 (J Med Chem, 2020).
Activity calls are given as the source filed them. The rule behind the calls is not given here.

Assays:
Mus musculus [1] = assay: In vivo inhibition of PI3Kalpha C57BL/6J mouse assessed as increase in plasma insulin concentration at 25 mg/kg, po measured after 8 hrs by ELISA; assay type: functional, organism-based
Method in brief: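 Female C57BL/6J mice given one oral dose (25 mg/kg); plasma insulin and glucose monitored over time, mean ± SEM.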

Rattus norvegicus = assay: In vivo inhibition of PI3Kalpha Sprague-Dawley rat assessed as increase in plasma insulin concentration at 5 mg/kg, po measured after 8 hrs by ELISA; assay type: functional, organism-based
Method in brief: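 Male Sprague Dawley rats dosed orally at 5 mg/kg; plasma insulin and glucose followed over time against vehicle, n = 3, mean ± SEM.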

Mus musculus [2] = assay: Protection against Tsc1-GFAP knockout induced mortality in Balb/c mouse assessed as increase in survival rate at 50 mg/kg, po administered twice daily; assay type: functional, organism-based
Method in brief: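 Tsc1GFAPCKO mice (conditional Tsc1 inactivation mainly in glia) dosed orally starting at P21, at 10 mg/kg or 50 mg/kg bid (n = 10 and 7). Survival recorded to P90, with censoring at P90. Compared with vehicle and everolimus by log-rank test.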

Mus musculus [3] = assay: In vivo inhibition of mTORC1 signalling in C57BL/6J mouse brain assessed as reduction in RPS6 phosphorylation at S235/236 residue at 25 mg/kg, po incubated for 30 mins by Western blot analysis; assay type: functional, organism-based
Method in brief: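 Female C57BL/6J mice dosed at 25 mg/kg p.o.; cortex collected 30 min later and lysed. Equal protein run on SDS-PAGE and western blotted for pS6(Ser235/236), pPKB(Ser473) and α-tubulin, detected by HRP secondary antibodies and ECL. Signal expressed as % of control cortex, n = 3, mean ± SEM, unpaired t-test.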

Mus musculus [4] = assay: In vivo inhibition of mTORC1 signalling in C57BL/6J mouse assessed as reduction in RPS6 phosphorylation at S235/236 residue in brain at 25 mg/kg, po measured after 0.5 to 2 hrs by Western blot analysis; assay type: functional, organism-based; settings: time 0.5-2 hrs
Method in brief: (§1)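 Time course in female C57BL/6J mice after 25 mg/kg p.o.: cortex taken at set time points and western blotted for pS6 and pPKB. Signals quantified against α-tubulin as % of control cortex; n = 3 per time point and n = 9 controls. Brain compound level measured in the same mice.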

[5] = Intrinsic clearance in CD1 mouse hepatocytes assessed per million cells at 5 uM incubated for 3 hrs by LC-MS analysis; assay type: ADME, cell-based, Hepatocyte; settings: read-out: CLH
Method in brief: (§2)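 Cryopreserved primary hepatocytes in suspension from CD-1 mouse, Sprague-Dawley rat, Beagle dog and human. Compound at 5 μM final (from 10 mM DMSO stock). Samples taken at 0, 15, 60, 90 and 180 min and quenched with ACN plus internal standard. Parent quantified by LC-MS. Hepatocyte-free medium incubations served as negative control; 7-ethoxycoumarin as positive control. Duplicate; CLint per 10^6 cells and t1/2.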

[6] = Intrinsic clearance in Beagle dog hepatocytes assessed per million cells at 5 uM incubated for 3 hrs by LC-MS analysis; assay type: ADME, cell-based, Canis lupus familiaris, Hepatocyte; settings: read-out: CLH
Method in brief: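 Cryopreserved Beagle dog hepatocytes in suspension with compound at 5 μM (final, from 10 mM DMSO stock). Sampled at 0, 15, 60, 90 and 180 min, ACN-precipitated and analysed by LC-MS. Duplicates; 7-ethoxycoumarin as positive control, hepatocyte-free medium as negative control. CLint given per 10^6 cells, mean ± SEM (n = 2).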

[7] = Clearance in C57BL/6J mouse plasma at 25 mg/kg, po administered as single dose by mass spectrometry based UHPLC analysis; assay type: ADME, organism-based
Method in brief: (§3)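 One oral dose of 25 mg/kg to female C57BL/6J mice. Plasma and brain concentrations followed over time, n = 3 per time point (mean).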

[8] = Metabolic stability in Beagle dog hepatocytes assessed as parent compound remaining at 5 uM incubated for 3 hrs by LC-MS analysis; assay type: ADME, cell-based, Canis lupus familiaris, Hepatocyte; settings: read-out: Stabilty
Method in brief: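 Cryopreserved primary hepatocytes in suspension (CD-1 mouse, Sprague-Dawley rat, Beagle dog, human). Compound diluted from 10 mM DMSO stock to 5 μM final. Sampled at 0, 15, 60, 90 and 180 min, protein precipitated with ACN plus internal standard, supernatant analysed by LC−MS. Run in duplicate. 7-ethoxycoumarin as positive control. Hepatocyte-free medium incubations as negative control.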

[9] = AUC (0 to 8 hrs) in C57BL/6J mouse plasma at 10 mg/kg, po administered once a day for 4 consecutive days by mass spectrometry based UHPLC analysis; assay type: ADME, organism-based; parameters: route oral, time 4 day, dose 10 mg/kg
Method in brief: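 Female C57BL/6J mice given 10 mg/kg p.o. in 20% Captisol once daily for 4 consecutive days. Plasma and brain sampled after the final dose on day 4, n = 3 per time point.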

[10] = Clearance in C57BL/6J mouse plasma at 10 mg/kg, po administered as single dose by mass spectrometry based UHPLC analysis; assay type: ADME, organism-based
Method in brief: (§4)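 Female C57BL/6J mice, one oral dose of 10 mg/kg in 20% Captisol; plasma and brain levels over time, n = 3 per time point (mean).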

[11] = Toxicity in Tsc1-GFAP knockout Balb/c mouse assessed as change in body weight at 10 to 50 mg/kg, po administered as single dose; assay type: organism-based; settings: in vivo, dose 10-50 mg/kg
[12] = Cmax in C57BL/6J mouse brain at 25 mg/kg, po administered as single dose by mass spectrometry based UHPLC analysis; assay type: ADME, organism-based; parameters: route oral, dose 25 mg/kg; method in brief: as §3
Mus musculus [13] = assay: Protection against Tsc1-GFAP knockout induced mortality in Balb/c mouse assessed as increase in survival rate administered orally twice a day measured post last dose; assay type: functional, organism-based
Method in brief: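 Tsc1GFAPCKO mice (Tsc1 conditionally inactivated mainly in glia). Oral dosing from P21 at 10, 25, 50 mg/kg qd or 50 mg/kg bid, n = 7–10 per group. Controls were vehicle and a comparator at 10 mg/kg. Body weight tracked. Survival followed from P21 to death or censoring at P90, compared by log-rank test.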

[14] = AUC (0 to 8 hrs) in C57BL/6J mouse brain at 10 mg/kg, po administered as single dose by mass spectrometry based UHPLC analysis; assay type: ADME, organism-based; parameters: time < 8 hr, route oral, dose 10 mg/kg; method in brief: as §4
Mus musculus [15] = assay: In vivo inhibition of mTORC2 in C57BL/6J mouse assessed as reduction in PKB/Akt phosphorylation at Ser473 in brain at 25 mg/kg, po measured after 8 hrs by Western blot analysis; assay type: functional, organism-based; method in brief: as §1
[16] = Toxicity in Balb/c nude mouse assessed as change in body weight at 100 mg/kg, po administered once daily for 14 days measured for 7 days starting from post last dose; assay type: organism-based; settings: in vivo, 504 h, time 21 day
[17] = Cmax in C57BL/6J mouse plasma at 10 mg/kg, po administered as single dose by mass spectrometry based UHPLC analysis; assay type: ADME, organism-based; parameters: route oral, dose 10 mg/kg; method in brief: as §4
[18] = Tmax in C57BL/6J mouse brain at 10 mg/kg, po administered once a day for 4 consecutive days by mass spectrometry based UHPLC analysis; assay type: ADME, organism-based; settings: time 4 day
Method in brief: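 Female C57BL/6J mice dosed orally at 10 mg/kg in 20% Captisol, either once or once daily for 4 days with sampling after the last dose on day 4. Plasma and brain concentrations followed over time. Tmax taken from at least 3 time points.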

[19] = Intrinsic clearance in Sprague-Dawley rat hepatocytes assessed per million cells at 5 uM incubated for 3 hrs by LC-MS analysis; assay type: ADME, cell-based, Hepatocyte; settings: read-out: CLH; method in brief: as §2

SMILES: C[C@@H]1COCCN1c1nc(-c2cnc(N)cc2C(F)F)nc(N2[C@H](C)COC[C@@H]2C)n1
- inhibition (Mus musculus [1]): inactive
- inhibition (Rattus norvegicus): inactive
- Activity (Mus musculus [2]): Active
- inhibition (Mus musculus [3]): Active
- inhibition (Mus musculus [4]): Active
- hepatocyte CLint at 5 µM [5]: 4.3 µL/min/1e6 cells
- hepatocyte CLint at 5 µM [6]: 1.8 µL/min/1e6 cells
- CL/F [7]: 40.5 mL/min/kg
- remaining at 3 h, 5 µM [8]: 75.6%
- AUC at 96 h [9]: 2370 ng·h/mL
- CL/F [10]: 56.6 mL/min/kg
- Activity [11]: Non-Toxic
- Cmax [12]: 3340 ng/mL
- Activity (Mus musculus [13]): Dose-dependent effect
- AUC(0-t) at 8 h [14]: 4650 ng·h/mL
- inhibition (Mus musculus [15]): inactive
- Activity [16]: Non-Toxic
- Cmax [17]: 1100 ng/mL
- Tmax [18]: 30 min
- hepatocyte CLint at 5 µM [19]: 5.3 µL/min/1e6 cells
